Test results published in ChEMBL document CHEMBL1165965, “Synthesis and structure-activity relationships of 1,2,3,4-tetrahydropyrido[2,3-b]pyrazines as potent and selective inhibitors of the anaplastic lymphoma kinase” (Bioorg Med Chem, 2010).

How the values were obtained:
[1] = target: STE20-like serine/threonine-protein kinase (Homo sapiens) (UniProt Q9H2G2); test: Inhibition of SLK at 1 uM
[2] = target: Ribosomal protein S6 kinase alpha-4 (Homo sapiens) (UniProt O75676); test: Inhibition of RPS6KA4 N-terminal domain1 at 1 uM
[3] = target: Hepatocyte growth factor receptor (Homo sapiens) (UniProt P08581); test: Inhibition of MET at 1 uM
Outline: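 Single-concentration screen on the Ambit KINOMEscan platform, run against a panel of 250–400 kinases. Per-kinase inhibition was also summarized as S(90), the fraction of kinases inhibited by more than 90%.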

[4] = target: T1, Ephrin type-A receptor 8 (Homo sapiens) (UniProt P29322); test: Inhibition of EPHA8 at 1 uM
T1 sequence (whole entry): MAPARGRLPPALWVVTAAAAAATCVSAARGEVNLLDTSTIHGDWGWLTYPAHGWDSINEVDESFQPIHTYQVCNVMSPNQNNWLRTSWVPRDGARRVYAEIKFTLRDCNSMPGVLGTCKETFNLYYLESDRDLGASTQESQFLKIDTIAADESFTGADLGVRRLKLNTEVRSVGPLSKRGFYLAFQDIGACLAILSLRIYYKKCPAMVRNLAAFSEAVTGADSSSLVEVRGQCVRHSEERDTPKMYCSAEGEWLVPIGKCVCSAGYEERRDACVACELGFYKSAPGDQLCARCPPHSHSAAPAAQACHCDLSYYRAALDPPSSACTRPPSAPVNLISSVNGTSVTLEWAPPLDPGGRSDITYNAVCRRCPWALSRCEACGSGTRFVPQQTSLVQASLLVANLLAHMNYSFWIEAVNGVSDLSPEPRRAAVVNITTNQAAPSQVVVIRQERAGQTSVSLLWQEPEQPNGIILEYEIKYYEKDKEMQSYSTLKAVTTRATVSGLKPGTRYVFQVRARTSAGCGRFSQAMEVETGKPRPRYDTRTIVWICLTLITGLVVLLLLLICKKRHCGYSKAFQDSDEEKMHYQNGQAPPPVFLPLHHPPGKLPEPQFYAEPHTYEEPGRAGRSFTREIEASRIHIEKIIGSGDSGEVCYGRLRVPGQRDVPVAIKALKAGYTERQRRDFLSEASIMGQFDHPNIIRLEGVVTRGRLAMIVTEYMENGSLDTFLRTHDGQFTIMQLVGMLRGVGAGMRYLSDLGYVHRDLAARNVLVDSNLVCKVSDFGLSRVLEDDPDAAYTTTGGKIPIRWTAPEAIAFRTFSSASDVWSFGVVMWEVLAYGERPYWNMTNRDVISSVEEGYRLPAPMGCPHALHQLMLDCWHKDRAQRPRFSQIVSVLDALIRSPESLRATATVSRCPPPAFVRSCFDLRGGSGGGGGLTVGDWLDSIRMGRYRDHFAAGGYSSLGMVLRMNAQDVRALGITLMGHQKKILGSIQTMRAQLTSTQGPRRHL
Outline: (§1)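 Single-concentration screen using Ambit Bioscience KINOMEscan technology across a panel of 250–400 kinases. Per-kinase inhibition from this screen was summarized as S(90), the fraction of kinases inhibited by more than 90%.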

[5] = target: SRSF protein kinase 3 (Homo sapiens) (UniProt Q9UPE1); test: Inhibition of SRPK3 at 1 uM
[6] = target: RAC-alpha serine/threonine-protein kinase (Homo sapiens) (UniProt P31749); test: Inhibition of AKT1 at 1 uM
Outline: (§2)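 Ambit KINOMEscan screen at a single concentration across a 250–400 kinase panel, recorded as percent inhibition. Selectivity was expressed as S(90), the fraction of kinases inhibited >90%.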

[7] = system: Serine/threonine-protein kinase B-raf (Homo sapiens), P15056 [V600E]; test: Inhibition of BRAF V600E mutant at 1 uM; outline: as §2
[8] = target: Tyrosine-protein kinase CSK (Homo sapiens) (UniProt P41240); test: Inhibition of CSK at 1 uM; outline: as §1
[9] = target: T2, Mitogen-activated protein kinase kinase kinase 15 (Homo sapiens) (UniProt Q6ZN16); test: Inhibition of MAP3K15 at 1 uM
T2 sequence (whole entry): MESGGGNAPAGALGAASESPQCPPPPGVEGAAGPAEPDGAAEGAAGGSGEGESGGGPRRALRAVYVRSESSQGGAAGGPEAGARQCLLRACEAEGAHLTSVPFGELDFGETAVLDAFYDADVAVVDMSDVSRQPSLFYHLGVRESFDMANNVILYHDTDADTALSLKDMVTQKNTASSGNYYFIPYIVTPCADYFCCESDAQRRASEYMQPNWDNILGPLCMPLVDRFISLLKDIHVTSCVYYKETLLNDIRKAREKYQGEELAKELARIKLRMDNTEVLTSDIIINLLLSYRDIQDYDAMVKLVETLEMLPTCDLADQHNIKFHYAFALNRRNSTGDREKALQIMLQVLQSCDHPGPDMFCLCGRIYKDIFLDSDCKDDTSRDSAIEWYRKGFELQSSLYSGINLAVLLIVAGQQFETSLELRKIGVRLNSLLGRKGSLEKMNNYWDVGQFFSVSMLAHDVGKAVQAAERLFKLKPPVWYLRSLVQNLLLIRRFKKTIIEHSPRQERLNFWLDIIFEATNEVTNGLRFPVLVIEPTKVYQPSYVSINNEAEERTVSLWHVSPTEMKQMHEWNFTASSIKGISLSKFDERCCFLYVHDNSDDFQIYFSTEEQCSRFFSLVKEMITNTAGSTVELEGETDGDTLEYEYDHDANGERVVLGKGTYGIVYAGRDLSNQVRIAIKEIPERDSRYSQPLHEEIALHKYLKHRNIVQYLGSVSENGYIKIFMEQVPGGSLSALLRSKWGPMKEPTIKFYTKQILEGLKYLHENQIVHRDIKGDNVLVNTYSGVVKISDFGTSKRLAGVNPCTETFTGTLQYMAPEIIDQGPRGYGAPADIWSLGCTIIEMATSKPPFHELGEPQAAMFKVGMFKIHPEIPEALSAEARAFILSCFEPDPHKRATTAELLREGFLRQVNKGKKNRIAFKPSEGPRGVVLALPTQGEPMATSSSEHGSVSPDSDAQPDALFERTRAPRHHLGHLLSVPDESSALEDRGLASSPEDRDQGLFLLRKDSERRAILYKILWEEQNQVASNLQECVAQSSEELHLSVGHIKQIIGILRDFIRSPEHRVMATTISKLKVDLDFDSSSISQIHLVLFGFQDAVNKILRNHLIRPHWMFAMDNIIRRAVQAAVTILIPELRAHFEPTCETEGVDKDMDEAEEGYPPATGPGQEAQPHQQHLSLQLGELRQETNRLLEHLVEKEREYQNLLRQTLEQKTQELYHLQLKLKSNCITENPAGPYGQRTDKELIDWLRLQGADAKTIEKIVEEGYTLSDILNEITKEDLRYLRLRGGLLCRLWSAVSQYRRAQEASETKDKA

Hepatocyte growth factor receptor (Homo sapiens), sequence (P08581 whole entry): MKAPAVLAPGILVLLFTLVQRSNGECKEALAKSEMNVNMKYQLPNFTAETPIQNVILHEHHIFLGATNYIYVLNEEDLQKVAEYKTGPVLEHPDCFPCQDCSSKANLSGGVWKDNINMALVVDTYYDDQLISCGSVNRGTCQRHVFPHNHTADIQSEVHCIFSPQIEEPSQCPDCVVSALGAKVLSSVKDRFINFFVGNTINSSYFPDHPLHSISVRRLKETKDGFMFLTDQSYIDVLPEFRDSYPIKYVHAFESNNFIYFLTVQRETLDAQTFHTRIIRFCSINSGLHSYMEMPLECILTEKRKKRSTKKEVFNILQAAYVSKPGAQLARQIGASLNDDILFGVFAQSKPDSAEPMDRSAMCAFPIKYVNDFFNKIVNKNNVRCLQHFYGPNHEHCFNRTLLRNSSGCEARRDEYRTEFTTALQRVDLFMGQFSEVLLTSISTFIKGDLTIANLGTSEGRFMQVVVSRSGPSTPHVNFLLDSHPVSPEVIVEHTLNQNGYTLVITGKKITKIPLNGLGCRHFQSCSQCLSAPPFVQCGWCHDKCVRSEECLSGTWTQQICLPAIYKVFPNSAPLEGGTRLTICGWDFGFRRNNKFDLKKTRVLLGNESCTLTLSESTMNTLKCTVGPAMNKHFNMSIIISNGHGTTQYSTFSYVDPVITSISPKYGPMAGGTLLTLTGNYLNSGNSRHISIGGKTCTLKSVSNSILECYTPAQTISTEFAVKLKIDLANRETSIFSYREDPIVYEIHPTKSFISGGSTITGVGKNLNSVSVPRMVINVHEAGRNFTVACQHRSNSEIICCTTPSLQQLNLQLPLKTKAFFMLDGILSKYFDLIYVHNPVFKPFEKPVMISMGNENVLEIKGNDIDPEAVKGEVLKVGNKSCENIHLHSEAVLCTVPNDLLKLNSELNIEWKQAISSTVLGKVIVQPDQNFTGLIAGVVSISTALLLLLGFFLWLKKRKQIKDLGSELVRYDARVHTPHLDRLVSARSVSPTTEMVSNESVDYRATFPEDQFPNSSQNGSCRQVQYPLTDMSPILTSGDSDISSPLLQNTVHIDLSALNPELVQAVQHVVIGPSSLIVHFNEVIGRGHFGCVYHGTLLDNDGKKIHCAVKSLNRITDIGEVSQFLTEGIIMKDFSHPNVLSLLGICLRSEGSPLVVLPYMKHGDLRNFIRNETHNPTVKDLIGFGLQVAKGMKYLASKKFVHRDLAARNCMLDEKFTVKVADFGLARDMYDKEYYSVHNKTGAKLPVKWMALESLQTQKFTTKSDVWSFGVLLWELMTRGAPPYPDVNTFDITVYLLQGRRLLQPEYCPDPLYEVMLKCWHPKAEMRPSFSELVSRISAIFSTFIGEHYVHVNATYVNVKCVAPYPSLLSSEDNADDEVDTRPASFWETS
Ribosomal protein S6 kinase alpha-4 (Homo sapiens), sequence (O75676 whole entry, looked up, the tested form may be a part): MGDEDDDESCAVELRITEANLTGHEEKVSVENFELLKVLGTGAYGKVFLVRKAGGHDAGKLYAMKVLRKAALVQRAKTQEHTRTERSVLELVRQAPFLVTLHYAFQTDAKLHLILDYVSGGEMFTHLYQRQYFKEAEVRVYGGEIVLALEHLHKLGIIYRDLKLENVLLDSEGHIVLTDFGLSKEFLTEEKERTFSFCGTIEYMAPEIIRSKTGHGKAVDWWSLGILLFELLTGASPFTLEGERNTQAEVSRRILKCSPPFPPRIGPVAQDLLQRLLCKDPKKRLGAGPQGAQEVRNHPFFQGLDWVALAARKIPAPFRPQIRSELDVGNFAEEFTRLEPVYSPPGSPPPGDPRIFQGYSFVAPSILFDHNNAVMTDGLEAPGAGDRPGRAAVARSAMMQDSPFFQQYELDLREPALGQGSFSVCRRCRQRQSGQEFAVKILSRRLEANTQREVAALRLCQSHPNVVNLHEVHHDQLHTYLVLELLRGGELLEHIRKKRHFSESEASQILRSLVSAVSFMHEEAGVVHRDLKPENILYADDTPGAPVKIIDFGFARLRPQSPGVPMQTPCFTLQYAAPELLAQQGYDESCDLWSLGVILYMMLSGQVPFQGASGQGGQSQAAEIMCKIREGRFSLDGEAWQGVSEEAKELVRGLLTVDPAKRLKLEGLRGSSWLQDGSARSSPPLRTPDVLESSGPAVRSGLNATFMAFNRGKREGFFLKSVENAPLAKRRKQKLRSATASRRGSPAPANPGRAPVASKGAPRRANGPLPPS
Tyrosine-protein kinase CSK (Homo sapiens), sequence (P41240 2-450 limits assumed): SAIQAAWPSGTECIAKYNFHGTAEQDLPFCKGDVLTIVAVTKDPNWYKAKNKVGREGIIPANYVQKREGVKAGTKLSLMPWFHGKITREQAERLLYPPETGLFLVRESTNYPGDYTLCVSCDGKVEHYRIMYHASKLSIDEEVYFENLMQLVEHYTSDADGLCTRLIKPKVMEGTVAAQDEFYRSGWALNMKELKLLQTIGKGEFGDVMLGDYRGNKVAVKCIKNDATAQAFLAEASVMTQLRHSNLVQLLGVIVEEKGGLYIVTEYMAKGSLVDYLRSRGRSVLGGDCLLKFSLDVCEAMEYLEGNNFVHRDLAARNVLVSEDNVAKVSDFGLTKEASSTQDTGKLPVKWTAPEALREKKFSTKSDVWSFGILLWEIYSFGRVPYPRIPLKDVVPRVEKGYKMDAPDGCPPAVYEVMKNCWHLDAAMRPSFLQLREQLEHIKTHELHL
Serine/threonine-protein kinase B-raf (Homo sapiens), P15056 [V600E], sequence (P15056 whole entry V600E): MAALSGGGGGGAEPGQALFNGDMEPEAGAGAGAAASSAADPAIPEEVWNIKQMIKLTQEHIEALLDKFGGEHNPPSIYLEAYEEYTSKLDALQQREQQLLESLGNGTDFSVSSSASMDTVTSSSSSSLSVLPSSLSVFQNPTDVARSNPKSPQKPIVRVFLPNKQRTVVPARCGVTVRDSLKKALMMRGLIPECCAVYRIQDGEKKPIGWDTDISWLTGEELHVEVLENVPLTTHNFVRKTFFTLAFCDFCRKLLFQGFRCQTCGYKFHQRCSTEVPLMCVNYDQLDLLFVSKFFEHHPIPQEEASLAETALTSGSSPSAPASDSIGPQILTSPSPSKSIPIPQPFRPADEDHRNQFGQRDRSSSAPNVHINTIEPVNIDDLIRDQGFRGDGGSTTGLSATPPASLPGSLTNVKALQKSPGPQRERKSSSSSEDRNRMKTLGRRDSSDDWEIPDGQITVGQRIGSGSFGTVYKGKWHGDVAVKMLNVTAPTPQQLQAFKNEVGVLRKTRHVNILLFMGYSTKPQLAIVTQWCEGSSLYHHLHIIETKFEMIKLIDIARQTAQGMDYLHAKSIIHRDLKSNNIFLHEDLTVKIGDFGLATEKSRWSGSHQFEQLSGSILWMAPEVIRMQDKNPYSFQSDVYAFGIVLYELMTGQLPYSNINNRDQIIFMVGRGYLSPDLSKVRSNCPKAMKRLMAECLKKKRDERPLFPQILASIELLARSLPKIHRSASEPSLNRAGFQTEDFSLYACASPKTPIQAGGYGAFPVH
SRSF protein kinase 3 (Homo sapiens), sequence (Q9UPE1 whole entry): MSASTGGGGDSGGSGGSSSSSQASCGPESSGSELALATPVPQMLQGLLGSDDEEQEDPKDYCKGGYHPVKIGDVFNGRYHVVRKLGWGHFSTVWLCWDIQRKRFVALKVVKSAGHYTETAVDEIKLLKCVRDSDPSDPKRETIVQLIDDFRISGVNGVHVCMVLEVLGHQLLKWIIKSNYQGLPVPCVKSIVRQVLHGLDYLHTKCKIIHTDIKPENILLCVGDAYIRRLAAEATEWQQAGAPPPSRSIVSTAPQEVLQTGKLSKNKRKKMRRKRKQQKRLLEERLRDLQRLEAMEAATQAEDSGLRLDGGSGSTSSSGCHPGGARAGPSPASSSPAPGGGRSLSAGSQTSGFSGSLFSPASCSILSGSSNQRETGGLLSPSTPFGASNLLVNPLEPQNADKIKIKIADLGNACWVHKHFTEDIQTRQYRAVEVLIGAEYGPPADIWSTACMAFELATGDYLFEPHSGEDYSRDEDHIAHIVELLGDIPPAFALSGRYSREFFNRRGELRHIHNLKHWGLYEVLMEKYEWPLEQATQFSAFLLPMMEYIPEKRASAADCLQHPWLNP
RAC-alpha serine/threonine-protein kinase (Homo sapiens), sequence (P31749 whole entry): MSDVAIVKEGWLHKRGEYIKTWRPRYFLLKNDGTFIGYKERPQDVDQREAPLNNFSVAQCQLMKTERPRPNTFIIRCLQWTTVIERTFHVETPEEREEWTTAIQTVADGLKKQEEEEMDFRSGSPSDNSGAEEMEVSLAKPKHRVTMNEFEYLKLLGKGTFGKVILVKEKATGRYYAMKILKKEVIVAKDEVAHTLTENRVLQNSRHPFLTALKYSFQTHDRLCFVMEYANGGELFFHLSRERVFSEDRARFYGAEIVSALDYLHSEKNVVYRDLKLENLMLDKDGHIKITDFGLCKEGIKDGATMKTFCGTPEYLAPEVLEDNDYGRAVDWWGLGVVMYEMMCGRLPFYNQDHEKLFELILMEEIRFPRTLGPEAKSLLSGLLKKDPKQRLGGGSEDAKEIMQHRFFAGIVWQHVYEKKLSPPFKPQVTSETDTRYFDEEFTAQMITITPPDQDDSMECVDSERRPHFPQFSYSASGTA

CN1CCN(c2ccc(-c3cnc4c(c3)N(Cc3cc(Cl)ccc3Cl)CCN4)cn2)CC1
inhibition [1]: < 50% | inhibition [2]: < 50% | inhibition [3]: 67% | inhibition [4]: < 50% | inhibition [5]: < 50% | inhibition [6]: < 50% | inhibition [7]: < 50% | inhibition [8]: < 50% | inhibition [9]: < 50%

CN1CCN(c2ccc(-c3cnc4c(c3)N(Cc3cc(Cl)ccc3C(F)(F)F)CCN4)cn2)CC1
inhibition [1]: < 50% | inhibition [2]: < 50% | inhibition [3]: 82% | inhibition [4]: < 50% | inhibition [5]: < 50% | inhibition [6]: < 50% | inhibition [7]: < 50% | inhibition [8]: < 50% | inhibition [9]: < 50%

CN1CCN(c2ccc(-c3cnc4c(c3)N(Cc3c(F)ccc(F)c3Cl)CCN4)cn2)CC1
inhibition [1]: < 50% | inhibition [2]: < 50% | inhibition [3]: 94% | inhibition [4]: < 50% | inhibition [5]: < 50% | inhibition [6]: < 50% | inhibition [7]: < 50% | inhibition [8]: < 50% | inhibition [9]: < 50%

O=C(c1ccc(-c2cnc3c(c2)N(Cc2cc(Cl)ccc2C(F)(F)F)CCN3)cc1)N1CCC(N2CCCC2)CC1
inhibition [1]: < 50% | inhibition [2]: < 50% | inhibition [3]: 90.3% | inhibition [4]: < 50% | inhibition [6]: < 50% | inhibition [7]: < 50% | inhibition [8]: < 50%

COC1CCN(C(=O)c2ccc(-c3cnc4c(c3)N(Cc3cc(Cl)ccc3C(F)(F)F)CCN4)cc2)CC1
inhibition [1]: < 50% | inhibition [2]: < 50% | inhibition [3]: 76.6% | inhibition [4]: < 50% | inhibition [6]: < 50% | inhibition [7]: < 50% | inhibition [8]: < 50%

FC(F)(F)c1ccc(Cl)cc1CN1CCNc2ncc(-c3ccnc(N4CCNCC4)c3)cc21
inhibition [1]: < 50% | inhibition [2]: < 50% | inhibition [3]: 94% | inhibition [4]: < 50% | inhibition [5]: < 50% | inhibition [6]: < 50% | inhibition [7]: < 50% | inhibition [8]: < 50% | inhibition [9]: < 50%

CN1CCN(c2ccc(-c3cnc4c(c3)N(Cc3cc(F)ccc3F)CCN4)cn2)CC1
inhibition [1]: < 50% | inhibition [2]: < 50% | inhibition [3]: < 50% | inhibition [4]: < 50% | inhibition [5]: < 50% | inhibition [6]: < 50% | inhibition [7]: < 50% | inhibition [8]: < 50% | inhibition [9]: < 50%

O=C(c1ccc(-c2cnc3c(c2)N(Cc2cc(Cl)ccc2C(F)(F)F)CCN3)cc1)N1CCCCC1
inhibition [1]: < 50% | inhibition [2]: < 50% | inhibition [3]: 66% | inhibition [4]: < 50% | inhibition [6]: < 50% | inhibition [7]: < 50% | inhibition [8]: < 50%

CC(=O)N1CCN(c2cc(-c3cnc4c(c3)N(Cc3cc(Cl)ccc3C(F)(F)F)CCN4)ccn2)CC1
inhibition [1]: < 50% | inhibition [2]: < 50% | inhibition [3]: 86% | inhibition [4]: < 50% | inhibition [5]: < 50% | inhibition [6]: < 50% | inhibition [7]: < 50% | inhibition [8]: < 50% | inhibition [9]: < 50%

O=C(O)c1ccc(-c2cnc3c(c2)N(Cc2cc(Cl)ccc2C(F)(F)F)CCN3)cc1
inhibition [1]: < 50% | inhibition [2]: < 50% | inhibition [3]: < 50% | inhibition [4]: < 50% | inhibition [6]: < 50% | inhibition [7]: < 50% | inhibition [8]: < 50%
